Activity calls are given as the source filed them. The rule behind the calls is not given here.
How the values were obtained:
[1] = target: T1, P2X purinoceptor 7 (Homo sapiens) (UniProt Q99572); assay: Antagonist activity at human P2X7 receptor expressed in HEK293 cells assessed as reduction in benzoyl-ATP-induced YO-PRO-1 dye uptake at 10 uM pre-incubated for 20 mins before YO-PRO-1 addition and measured after 25 mins by fluorescence plate reader analysis relative to control; format: cell-based; conditions: time 45.0 min
T1 sequence (whole entry): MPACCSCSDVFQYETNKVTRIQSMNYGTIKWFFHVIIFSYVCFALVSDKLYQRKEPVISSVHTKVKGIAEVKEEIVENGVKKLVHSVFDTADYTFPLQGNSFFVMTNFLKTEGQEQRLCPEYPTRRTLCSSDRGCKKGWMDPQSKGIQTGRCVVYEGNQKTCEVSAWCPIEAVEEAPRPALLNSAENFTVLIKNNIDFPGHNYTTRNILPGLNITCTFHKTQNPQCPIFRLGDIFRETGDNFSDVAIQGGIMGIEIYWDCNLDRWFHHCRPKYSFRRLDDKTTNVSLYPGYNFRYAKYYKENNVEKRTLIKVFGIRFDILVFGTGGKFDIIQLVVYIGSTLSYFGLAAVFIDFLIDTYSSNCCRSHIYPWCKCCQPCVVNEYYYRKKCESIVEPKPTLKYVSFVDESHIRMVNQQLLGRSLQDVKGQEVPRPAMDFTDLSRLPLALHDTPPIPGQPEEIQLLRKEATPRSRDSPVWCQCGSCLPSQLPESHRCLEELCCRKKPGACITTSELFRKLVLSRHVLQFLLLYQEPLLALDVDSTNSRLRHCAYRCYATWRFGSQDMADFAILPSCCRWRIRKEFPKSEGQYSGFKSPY
Outline: (§1)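 Stably transfected hP2X7-HEK293 cells, 48 h after seeding, in Mg²⁺-free Krebs-HEPES (0.2 mM CaCl₂, pH 7.4). Compound preincubation 20 min, then YO-PRO-1 2 μM, then BzATP 30 μM. Fluorescence at 485/520 nm read for 25 min. Each well normalized to Fmax (0.5% Triton X-100) and Fmin (2 M MnCl₂): F = (Fx − F0)/(Fmax − Fmin). Triplicates from three cultures. IC50 is the concentration halving BzATP-induced uptake.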

[2] = target: T2, P2X purinoceptor 7 (Homo sapiens, UniProt Q99572); assay: Antagonist activity at human P2X7 receptor expressed in HEK293 cells assessed as reduction in benzoyl-ATP-induced YO-PRO-1 dye uptake pre-incubated for 20 mins before YO-PRO-1 addition and measured after 25 mins by fluorescence plate reader analysis relative to control; format: cell-based; outline: as §1
T2 sequence (Q99572 whole entry): T1 sequence (whole entry)

[3] = target: T1, P2X purinoceptor 7 (Homo sapiens); assay: Antagonist activity at human P2X7 receptor expressed in Xenopus laevis oocytes assessed as reduction in ATP-induced channel currents at 100 uM by TEVC electrophysiology assay relative to control; format: cell-based; conditions: Oocyte
Outline: (§2)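 Oocytes injected with 50 nL His-tagged hP2X7 cRNA (0.5 mg/mL), kept 1–2 days at 16–18 °C. Recorded in low divalent-cation solution (90 mM NaCl, 0.5 mM CaCl₂, 5 mM HEPES) at −70 mV. ATP 300 μM for 2 s after 3 min static compound incubation. Current normalized to control amplitude. Triplicates from three oocytes, two frogs.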

[4] = target: T1, P2X purinoceptor 7 (Homo sapiens); assay: Antagonist activity at human P2X7 receptor expressed in HEK293 cells assessed as reduction in benzoyl-ATP-induced intracellular Ca2+ level by Fura-2 dye based fluorescence assay; format: cell-based; conditions: filed as antagonist
Outline: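 hP2X7-HEK293 cells 24–48 h after seeding, loaded with Fura-2-AM 8 μM for 1 h, then washed in Mg²⁺-free Tyrode (2 mM CaCl₂, pH 7.4) for 15–30 min with compound present. Excitation 340/380 nm, emission 520 nm. Basal recording, then BzATP injected (100 μM final). [Ca²⁺]c from Grynkiewicz equation. Blockade as percent of BzATP peak in Tyrode-only wells; triplicates.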

[5] = target: T1, P2X purinoceptor 7 (Homo sapiens); assay: Antagonist activity at human P2X7 receptor expressed in HEK293 cells assessed as reduction in benzoyl-ATP-induced YO-PRO-1 dye uptake at 1 uM pre-incubated for 20 mins before YO-PRO-1 addition and measured after 25 mins by fluorescence plate reader analysis relative to control; format: cell-based; conditions: filed as antagonist, time 45.0 min; outline: as §1
[6] = target: T1, P2X purinoceptor 7 (Homo sapiens); assay: Antagonist activity at human P2X7 receptor expressed in Xenopus laevis oocytes assessed as reduction in ATP-induced channel currents at 1 uM by TEVC electrophysiology assay relative to control; format: cell-based; conditions: Oocyte, filed as antagonist; outline: as §2
[7] = system: Peritoneal macrophage; assay: Inhibition of Il-1beta production in LPS-stimulated C57BL/6 mouse peritoneal macrophages pre-incubated for 15 mins followed by ATP addition for 30 mins by ELISA method; format: functional, tissue-based; conditions: time 45.0 min
Outline: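 Thioglycolate-elicited peritoneal macrophages from 6–8-week male C57BL/6 mice, 3 × 10⁵ cells/well. Primed 4 h with LPS 1 μg/mL (E. coli 026:B6), then serum-free DMEM with compound for 15 min, then ATP for 30 min. Supernatant IL-1β measured by ELISA, expressed as percent of ATP-only control. Triplicates from three mice.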

SMILES | inhibition [3] | inhibition [1] | further results
O=C(Cn1cnc2c(-c3ccccc3)ncnc21)c1ccc(Cl)cc1Cl | 11% |  | inhibition ([1]; filed as antagonist): 62%; IC50 [2]: 6 µM; inhibition [4]: Active
Cc1cc(F)ccc1S(=O)(=O)n1cnc2c1c(=O)n(C)c(=O)n2C | inactive | 23% | 
COc1ncnc2c1ncn2CC(=O)c1ccc(Cl)cc1Cl | 14% | 25% | 
Cn1cnc2c1c(=O)n(C(=O)c1ccccc1Cl)c(=O)n2C | 5% | 5% | 
CNc1nc(Cl)nc2c1ncn2S(=O)(=O)c1ccccc1Cl | 2% | 4% | 
O=C(Cn1cnc2c(Cl)ncnc21)c1ccc(F)cc1 | 7% | 34% | 
Nc1nc(Cl)c2ncn(S(=O)(=O)c3ccccc3Cl)c2n1 | inactive | 9% | 
O=C(Cn1cnc2c(Cl)nc(F)nc21)c1ccc(Cl)cc1Cl | 24% | 27% | 
COc1ncnc2c1ncn2C(=O)c1ccccc1Cl | 0% | 1% | 
O=S(=O)(c1ccccc1Cl)n1cnc2c(Cl)nc(Cl)nc21 | 2% |  | inhibition ([1]; filed as antagonist): 46%; IC50 [2]: 10.2 µM
O=C(NCC1(N2CCN(c3ccccc3)CC2)CCOCC1)c1cccnc1Sc1ccccc1 |  |  | inhibition [5]: 56%; inhibition [6]: 49%
O=C(Cn1cnc2c(Cl)nc(Cl)nc21)c1ccc(Cl)cc1Cl | 24% |  | inhibition ([1]; filed as antagonist): 41%; IC50 [2]: 13 µM
Cn1c(=O)c2c(ncn2S(=O)(=O)c2ccc(C(F)(F)F)cc2Cl)n(C)c1=O | inactive | 5% | 
Cn1c(=O)c2c(ncn2S(=O)(=O)c2ccc(Cl)cc2Cl)n(C)c1=O | 9% | 7% | 
Cn1c(=O)c2c(ncn2CC(=O)c2ccc(Cl)cc2Cl)n(C)c1=O | 10% | 0% | 
Cn1c(=O)c2c(ncn2S(=O)(=O)c2cc(Cl)ccc2Cl)n(C)c1=O | inactive | 4% | 
Cn1cnc2c(=O)n(Cc3ccccc3Cl)c(Cl)nc21 | 9% | 16% | 
COc1ncnc2c1ncn2S(=O)(=O)c1ccccc1Cl | 8% | inactive | 
O=C(Cn1cnc2c(I)nc(Cl)nc21)c1ccc(Cl)cc1Cl | 6% | 14% | 
O=C(CCn1cnc2c(Cl)ncnc21)c1ccc(Cl)cc1Cl | 6% | 19% | 
Cn1c(=O)c2c(ncn2S(=O)(=O)c2ccc(F)cc2Cl)n(C)c1=O | inactive | 20% | 
O=C(Cn1cnc2c(Cl)ncnc21)c1ccc(Cl)cc1 | 11% |  | inhibition ([1]; filed as antagonist): 55%; IC50 [2]: 10 µM
Cn1c(=O)c2c(ncn2S(=O)(=O)c2ccc(F)cc2F)n(C)c1=O | 1% | 7% | 
O=C(c1ccccc1Cl)n1cnc2c(Cl)ncnc21 | 5% | 7% | 
Cn1c(=O)c2c(ncn2S(=O)(=O)c2ccccc2Cl)n(C)c1=O | 28% |  | inhibition ([1]; filed as antagonist): 52%; IC50 [2]: 10 µM; inhibition [7]: Dose-dependent effect
CNc1nc(Cl)nc2c1ncn2CC(=O)c1ccc(Cl)cc1Cl | 5% | 2% | 
Cn1cnc2c1c(=O)n(CC(=O)c1ccc(Cl)cc1Cl)c(=O)n2C | 2% | inactive | 
Cn1c(=O)c2c(ncn2S(=O)(=O)c2ccc(F)cc2)n(C)c1=O | inactive | 10% | 
Nc1nc(Cl)c2ncn(CC(=O)c3ccc(Cl)cc3Cl)c2n1 | 6% | 4% | 
O=S(=O)(c1ccccc1Cl)n1cnc2c(Cl)ncnc21 | 9% | 17% | 

Reference: ChEMBL document CHEMBL4706687, “Synthesis and Pharmacological Evaluation of Novel Non-nucleotide Purine Derivatives as P2X7 Antagonists for the Treatment of Neuroinflammation” (J Med Chem, 2021)
